From ChEMBL document CHEMBL1811844, “Design, synthesis, and biological evaluation of triazolo-pyrimidine derivatives as novel inhibitors of hepatitis B virus surface antigen (HBsAg) secretion” (J Med Chem, 2011)

What was measured:
Type in all cases: ADME, organism-based
Conditions in all cases: in vivo
Rattus norvegicus [1] = experiment: Half life in fasted Sprague-Dawley rat plasma at 5 mg/kg, iv by LC/MS/MS analysis; design: dose 5 mg/kg, route intravenous
Summary of the method: (§1)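 Male Sprague-Dawley rats, 3 per treatment, carried jugular cannulae and were fasted 12 h with water. Compound was formulated at 2 mg/mL in 1:1 NMP:Solutol HS15 diluted with saline. Dosing was 5 mg/kg iv or 25 mg/kg oral gavage. Blood was drawn predose and at 5, 15, 30 min, 1, 3 and 6 h. Plasma was quantified by LC-MS/MS against an 8-point standard curve.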

Rattus norvegicus [2] = experiment: Cmax in fasted Sprague-Dawley rat plasma at 25 mg/kg, po after 6 hrs by LC/MS/MS analysis; design: dose 25 mg/kg, route oral
Summary of the method: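 Male rats, 3 per treatment, fitted with jugular vein cannulae two days before dosing and fasted 12 h (water allowed). Compound given by gavage at 25 mg/kg, formulated at 2 mg/mL in 1:1 NMP:Solutol HS15 diluted with saline. Blood taken predose and at 5, 15, 30 min, 1, 3 and 6 h. Plasma quantified by LC/MS against an 8-point standard curve; Cmax calculated by standard methods.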

Rattus norvegicus [3] = experiment: Total body clearance in fasted Sprague-Dawley rat at 5 mg/kg, iv by LC/MS/MS analysis; design: dose 5 mg/kg, route intravenous; summary of the method: as §1
Rattus norvegicus [4] = experiment: Volume of distribution at steady state in fasted Sprague-Dawley rat at 5 mg/kg, iv by LC/MS/MS analysis; design: dose 5 mg/kg, route intravenous; summary of the method: as §1
Rattus norvegicus [5] = experiment: Oral bioavailability in fasted Sprague-Dawley rat at 25 mg/kg after 6 hrs by LC/MS/MS analysis; summary of the method: as §1

t1/2 (Rattus norvegicus [1]): 2.4 h | Cmax (Rattus norvegicus [2]): 1937 ng/mL | CL (Rattus norvegicus [3]): 17 mL/min/kg | Vdss (Rattus norvegicus [4]): 2.6 L/kg | F (Rattus norvegicus [5]): 42%
Compound: Fc1cccc(F)c1C1C=C(c2ccc(Cl)cc2)Nc2ncnn21 (stereo not given)
